In ChEMBL document CHEMBL4043131, “New prodrugs of two pyrimidine acyclic nucleoside phosphonates: Synthesis and antiviral activity” (Bioorg Med Chem, 2017):
pEC50: −log10 of the molar value. Calls of active or inactive are those of the source. The rule behind the calls is not given here.

Assays:
Punta Toro virus = experiment: Antiviral activity against Punta Toro virus infected in African green monkey Vero cells assessed as inhibition of virus-induced cytopathic effect; type: functional
Procedure, shortened: (§1)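 Confluent cell monolayers were infected with 100 CCID50 of virus (1 CCID50 = dose infecting 50% of cultures) and incubated with varying compound concentrations. Cytopathicity was scored once complete in untreated infected controls.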

Human respirovirus 3 = experiment: Antiviral activity against Parainfluenza virus 3 infected in African green monkey Vero cells assessed as inhibition of virus-induced cytopathic effect; type: functional; procedure, shortened: as §1
Human alphaherpesvirus 3 [1] = experiment: Antiviral activity against wild type thymidine kinase expressing Varicella-Zoster virus Oka infected in HEL cells assessed as inhibition of virus-induced plaque formation; type: functional, cell-based; conditions: Human alphaherpesvirus 3, Oka
Procedure, shortened: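 Confluent HEL cultures were inoculated with 20 PFU of VZV and incubated with varying compound concentrations. Plaques were counted once formation was complete in untreated infected controls.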

HEL = experiment: (§2) Cytotoxicity against HEL cells assessed as reduction in cell growth after 3 days by coulter counter method; type: cell-based; conditions: human, hel, 72 h
Procedure, shortened: (§3)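 HEL cells were seeded at 5 × 10³ cells/well and grown for 24 h, then given medium containing graded compound concentrations. After 3 days at 37 °C, cells were counted by Coulter counter.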

Human alphaherpesvirus 1 [2] = experiment: Antiviral activity against wild type Herpes simplex virus 1 KOS infected in HEL cells assessed as inhibition of virus-induced cytopathic effect; type: functional, cell-based; conditions: Human alphaherpesvirus 1, KOS
Feline coronavirus = experiment: Antiviral activity against Feline coronavirus infected in CRFK cells assessed as inhibition of virus-induced cytopathic effect; type: functional, cell-based
[3] = system: Mammalian orthoreovirus 1; experiment: Antiviral activity against Reovirus-1 infected in African green monkey Vero cells assessed as inhibition of virus-induced cytopathic effect; type: functional; procedure, shortened: as §1
Human betaherpesvirus 5 [4] = experiment: Antiviral activity against Human cytomegalovirus AD169 infected in HEL cells assessed as inhibition of virus-induced cytopathic effect; type: functional, cell-based; conditions: Human betaherpesvirus 5, AD169, HEL; procedure, shortened: as §1
Human alphaherpesvirus 1 [5] = experiment: Antiviral activity against thymidine kinase-deficient ACV-resistant Herpes simplex virus 1 KOS infected in HEL cells assessed as inhibition of virus-induced cytopathic effect; type: functional, cell-based; conditions: Human alphaherpesvirus 1, KOS
[6] = system: Vesicular stomatitis virus; experiment: Antiviral activity against Vesicular stomatitis virus infected in HEL cells assessed as inhibition of virus-induced cytopathic effect; type: functional, cell-based
Human alphaherpesvirus 2 = experiment: Antiviral activity against Herpes simplex virus 2 G infected in HEL cells assessed as inhibition of virus-induced cytopathic effect; type: functional, cell-based; conditions: Human alphaherpesvirus 2, strain G; procedure, shortened: as §1
Vaccinia virus = experiment: Antiviral activity against Vaccinia virus Lederle infected in HEL cells assessed as inhibition of virus-induced cytopathic effect; type: functional, cell-based; conditions: Orthopoxvirus vaccinia
Influenza A virus = experiment: Antiviral activity against Influenza A virus (H1N1) infected in HEL cells assessed as inhibition of virus-induced cytopathic effect; type: functional, cell-based
Human alphaherpesvirus 3 [7] = experiment: Antiviral activity against wild type thymidine kinase-deficient Varicella-Zoster virus 07-1 infected in HEL cells assessed as inhibition of virus-induced plaque formation; type: functional, cell-based; conditions: Human alphaherpesvirus 3, 07-1, HEL
Procedure, shortened: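 HEL fibroblast monolayers were infected with 20 PFU of VZV and kept with varying compound concentrations. Plaques were counted once formation was complete in untreated infected controls.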

Influenza A virus H3N2 = experiment: Antiviral activity against Influenza A virus H3N2 infected in HEL cells assessed as inhibition of virus-induced cytopathic effect; type: functional, cell-based
Human betaherpesvirus 5 [8] = experiment: Antiviral activity against Human cytomegalovirus Davis infected in HEL cells assessed as inhibition of virus-induced cytopathic effect; type: functional, cell-based; conditions: Human betaherpesvirus 5, Davis; procedure, shortened: as §1
Influenza B virus = experiment: Antiviral activity against influenza B virus infected in HEL cells assessed as inhibition of virus-induced cytopathic effect; type: functional, cell-based
Sindbis virus = experiment: Antiviral activity against Sindbis virus infected in African green monkey Vero cells assessed as inhibition of virus-induced cytopathic effect; type: functional; procedure, shortened: as §1
[9] = Antiviral activity against Respiratory syncytial virus A strain long infected in human HeLA cells assessed as inhibition of virus-induced cytopathic effect; type: functional, cell-based; procedure, shortened: as §1
Coxsackievirus B4 = experiment: Antiviral activity against Coxsackie virus B4 infected in human HeLA cells assessed as inhibition of virus-induced cytopathic effect; type: functional, cell-based; procedure, shortened: as §1
[10] = Cytotoxicity against HEL cells assessed as alteration of cell morphology by microscopic analysis; type: cell-based; conditions: human
Procedure, shortened: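 MCC is the lowest compound concentration causing a microscopically detectable alteration of cell morphology.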

[11] = as §2; type: cell-based; conditions: human, HEL cells; procedure, shortened: as §3

## CCOC(=O)[C@H](Cc1ccccc1)NP(=O)(COCCn1cnc(N)nc1=O)N[C@@H](Cc1ccccc1)C(=O)OCC
Punta Toro virus
  Activity: inactive
Human respirovirus 3
  Activity: inactive
Human alphaherpesvirus 3 [1]
  pEC50: 4.53
HEL
  CC50: > 100 µM
Human alphaherpesvirus 1 [2]
  pEC50: 4.49
Feline coronavirus
  Activity: inactive
[3]
  Activity: inactive
Human betaherpesvirus 5 [4]
  pEC50: 4.81
Human alphaherpesvirus 1 [5]
  pEC50: 4.38
[6]
  Activity: inactive
Human alphaherpesvirus 2
  pEC50: 4.40
Vaccinia virus
  pEC50: < 4.00
Influenza A virus
  Activity: inactive
Human alphaherpesvirus 3 [7]
  pEC50: 4.57
Influenza A virus H3N2
  Activity: inactive
Human betaherpesvirus 5 [8]
  pEC50: 5.12
Influenza B virus
  Activity: inactive
Sindbis virus
  Activity: inactive
[9]
  Activity: inactive
Coxsackievirus B4
  Activity: inactive
[10]
  MCC: > 100 µM

## CC(C)OC(=O)OCOP(=O)(COCCOc1cc(N)nc(N)n1)OCOC(=O)OC(C)C
Punta Toro virus
  Activity: inactive
Human respirovirus 3
  Activity: inactive
Human alphaherpesvirus 3 [1]
  pEC50: 6.49
[11]
  CC50 at 72 h: 15.1 µM
Feline coronavirus
  Activity: inactive
[3]
  Activity: inactive
Human betaherpesvirus 5 [4]
  pEC50: 4.05
Human alphaherpesvirus 2
  pEC50: 6.00
Human alphaherpesvirus 3 [7]
  pEC50: 6.54
Human betaherpesvirus 5 [8]
  pEC50: 4.06
Sindbis virus
  Activity: inactive
[9]
  Activity: inactive
Coxsackievirus B4
  Activity: inactive
[10]
  MCC: > 202 µM
